Reference: ChEMBL document CHEMBL2321849, “Discovery and structure-activity relationships of small molecules that block the human immunoglobulin G-human neonatal Fc receptor (hIgG-hFcRn) protein-protein interaction” (Bioorg Med Chem Lett, 2013)

Experiment: Inhibition of human IgG-FcRn interaction by competition ELISA
Procedure, shortened: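 Competition ELISA: test compounds at various concentrations mixed with 3 nM human IgG, then incubated on plates coated with soluble human FcRn. Inhibition of hIgG binding to shFcRn measured; IC50 reported in µM.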

Row | Structure (SMILES) | IC50 [µM]
1 | COCCNC(=O)C(C#N)c1nc2ccccc2nc1N1CCCCCC1 (stereo not given) | 120
2 | COc1cccc(CNC(=O)C(C#N)c2nc3ccccc3nc2N2CCCCC2)c1 (stereo not given) | > 500
3 | COc1cccc(CNC(=O)C(C#N)c2nc3ccccc3nc2N2CCOCC2)c1 (stereo not given) | > 500
4 | COc1cccc(CNC(=O)C(C#N)c2nc3ccccc3nc2N2CCN(C)CC2)c1 (stereo not given) | > 500
5 | COc1cccc(CNC(=O)C(C#N)c2nc3ccccc3nc2NC2CCCCCC2)c1 (stereo not given) | > 500
6 | COc1cccc(CNC(=O)C(C#N)c2nc3ccccc3nc2NC2CC3CCC2C3)c1 (stereo not given) | > 500
7 | COc1cccc(CNC(=O)C(C#N)c2nc3ccccc3nc2Sc2ccccc2)c1 (stereo not given) | > 500
8 | COc1cccc(CNC(=O)C(C#N)c2nc3ccccc3nc2Nc2ccccc2)c1 (stereo not given) | > 500
9 | COc1cccc(CNC(=O)C(C#N)c2nc3ccccc3nc2NCc2ccccc2)c1 (stereo not given) | > 500
10 | N#CC(C(=O)NCc1cccc(-c2nccs2)c1)c1nc2ccccc2nc1N1CCCCCC1 (stereo not given) | 40
11 | Cc1cncc(Oc2cccc(CNC(=O)C(C#N)c3nc4ccccc4nc3N3CCCCCC3)c2)n1 (stereo not given) | 200
12 | N#CC(C(=O)NCc1cccc(OCCN2CCOCC2)c1)c1nc2ccccc2nc1N1CCCCCC1 (stereo not given) | 400
13 | CN(C)CCCOc1cccc(CNC(=O)C(C#N)c2nc3ccccc3nc2N2CCCCCC2)c1 (stereo not given) | 200
14 | N#CC(C(=O)NCc1ccc(OCCN2CCOCC2)cc1)c1nc2ccccc2nc1N1CCCCCC1 (stereo not given) | > 500
15 | COc1ccc([C@@H](C)NC(=O)C(C#N)c2nc3ccccc3nc2N2CCCCCC2)cc1 (stereo not given in full) | 40
16 | COc1ccc([C@H](C)NC(=O)C(C#N)c2nc3ccccc3nc2N2CCCCCC2)cc1 (stereo not given in full) | 40
17 | COc1ccc(C(CN2CCOCC2)NC(=O)C(C#N)c2nc3ccccc3nc2N2CCCCCC2)cc1 (stereo not given) | 2
18 | COc1cccc(CNC(=O)C(C#N)c2nc3ccc(C#N)cc3nc2N2CCCCCC2)c1 (stereo not given) | 100
19 | COc1cccc(CNC(=O)C(C#N)c2nc3ccc([N+](=O)[O-])cc3nc2N2CCCCCC2)c1 (stereo not given) | 500
20 | COc1cccc(CNC(=O)C(C#N)c2nc3cc(OC)ccc3nc2N2CCCCCC2)c1 (stereo not given) | > 500
21 | COc1cccc(CNC(=O)C(C#N)c2nc3cc(Cl)c(Cl)cc3nc2N2CCCCCC2)c1 (stereo not given) | 30
22 | COc1cccc(CNC(=O)C(C#N)c2nc3ccc(C(=O)Nc4ccccc4)cc3nc2N2CCCCCC2)c1 (stereo not given) | > 500
23 | COc1cccc(CNC(=O)C(C#N)c2nc3ccc(C(=O)NCc4cccnc4)cc3nc2N2CCCCCC2)c1 (stereo not given) | > 500
24 | COc1cccc(CNC(=O)C(C#N)c2nc3ccc(C(=O)NCCc4cccnc4)cc3nc2N2CCCCCC2)c1 (stereo not given) | > 500
25 | COc1cccc(CNC(=O)C(C#N)c2nc3ccc(C(=O)NCCCN(C)C)cc3nc2N2CCCCCC2)c1 (stereo not given) | 400
26 | COc1cccc(CNC(=O)C(C#N)c2nc3ccccc3nc2N2CCCOCC2)c1 (stereo not given) | > 500
27 | COc1cccc(CNC(=O)C(C#N)c2nc3ccccc3nc2N2CCCNCC2)c1 (stereo not given) | > 500
28 | COc1cccc(CNC(=O)C(C#N)c2nc3ccccc3nc2N2CCCN(C)CC2)c1 (stereo not given) | > 500

Row | Structure (SMILES) | IC50 [µM]
29 | COc1cccc(CNC(=O)C(C#N)c2nc3ccccc3nc2N2CCCN(C(C)=O)CC2)c1 (stereo not given) | > 500
30 | COc1cccc(CNC(=O)C(C#N)c2nc3ccccc3nc2N2CCCN(CCO)CC2)c1 (stereo not given) | > 500
31 | COc1cccc(CNC(=O)C(C#N)c2nc3ccccc3nc2N2CCCN(C(=O)OCc3ccccc3)CC2)c1 (stereo not given) | > 500
32 | COc1cccc(CNC(=O)C(C#N)c2nc3ccccc3nc2N2CCCC3CCCCC32)c1 (stereo not given) | > 500
33 | COc1cccc(CNC(=O)C(C#N)c2nc3ccccc3nc2N2CCCCCCC2)c1 (stereo not given) | 6
34 | N#CC(C(=O)NCc1ccco1)c1nc2ccccc2nc1N1CCCCCC1 (stereo not given) | > 1000
35 | N#CC(C(=O)NCc1cccs1)c1nc2ccccc2nc1N1CCCCCC1 (stereo not given) | > 1000
36 | N#CC(C(=O)NCc1cccc(F)c1)c1nc2ccccc2nc1N1CCCCCC1 (stereo not given) | 150
37 | N#CC(C(=O)NCc1cccc(Cl)c1)c1nc2ccccc2nc1N1CCCCCC1 (stereo not given) | 100
38 | N#CC(C(=O)NCc1cccc(OC(F)(F)F)c1)c1nc2ccccc2nc1N1CCCCCC1 (stereo not given) | 80
39 | COc1cccc(CNC(=O)C(C#N)c2nc3ccccc3nc2N2CCCCCC2)c1 (stereo not given) | 10
40 | COc1ccc(CNC(=O)C(C#N)c2nc3ccccc3nc2N2CCCCCC2)cc1 (stereo not given) | 50
41 | N#CC(C(=O)NCc1ccc(O)cc1)c1nc2ccccc2nc1N1CCCCCC1 (stereo not given) | > 500
42 | N#Cc1ccc(CNC(=O)C(C#N)c2nc3ccccc3nc2N2CCCCCC2)cc1 (stereo not given) | 40
43 | CN(C)c1ccc(CNC(=O)C(C#N)c2nc3ccccc3nc2N2CCCCCC2)cc1 (stereo not given) | > 500
44 | COc1ccccc1CNC(=O)C(C#N)c1nc2ccccc2nc1N1CCCCCC1 (stereo not given) | 150
45 | COc1ccc(CNC(=O)C(C#N)c2nc3ccccc3nc2N2CCCCCC2)cc1OC (stereo not given) | 250
46 | COc1cccc(CCNC(=O)C(C#N)c2nc3ccccc3nc2N2CCCCCC2)c1 (stereo not given) | 100
47 | COc1ccc(CCNC(=O)C(C#N)c2nc3ccccc3nc2N2CCCCCC2)cc1 (stereo not given) | 120
48 | N#CC(C(=O)NCCc1ccc(N)cc1)c1nc2ccccc2nc1N1CCCCCC1 (stereo not given) | > 500
49 | C=CCCNC(=O)C(C#N)c1nc2ccccc2nc1N1CCCCCC1 (stereo not given) | > 250
50 | CCCCNC(=O)C(C#N)c1nc2ccccc2nc1N1CCCCCC1 (stereo not given) | > 500
51 | N#CC(C(=O)NCC1CCCCC1)c1nc2ccccc2nc1N1CCCCCC1 (stereo not given) | > 500
52 | N#CC(C(=O)NCc1ccccc1)c1nc2ccccc2nc1N1CCCCCC1 (stereo not given) | > 500
53 | N#CC(C(=O)NCc1ccccn1)c1nc2ccccc2nc1N1CCCCCC1 (stereo not given) | > 1000
54 | N#CC(C(=O)NCc1cccnc1)c1nc2ccccc2nc1N1CCCCCC1 (stereo not given) | > 1000
55 | COCCCNC(=O)C(C#N)c1nc2ccccc2nc1N1CCCCCC1 (stereo not given) | > 150
